{"source": "ChEMBL document CHEMBL2034883", "about": "“Asperjinone, a nor-neolignan, and terrein, a suppressor of ABCG2-expressing breast cancer cells, from thermophilic Aspergillus terreus” (J Nat Prod, 2012)", "key": {"[1]": {"system": "MCF7", "test": "Cytotoxicity against human MCF7 cells at 100 uM after 96 hrs by MTT assay", "assay_type": "functional, cell-based"}, "[2]": {"system": "MCF7", "test": "Growth inhibition of human MCF7 cells at 1 nM after 96 hrs by MTT assay", "assay_type": "functional", "conditions": "MCF7, 96 h, read-out: GI"}, "[3]": {"system": "PANC-1", "test": "Cytotoxicity against human PANC1 cells after 96 hrs by MTT assay", "assay_type": "functional, cell-based", "conditions": "PANC-1, 96 h"}, "[4]": {"system": "HepG2", "test": "Cytotoxicity against human HepG2 cells after 96 hrs by MTT assay", "assay_type": "functional, cell-based", "conditions": "HepG2, 96 h"}, "[5]": {"system": "MCF7", "test": "Induction of apoptosis in human MCF7 cells assessed as viable cells at 1 nM after 96 hrs by annexinV/propidium iodide staining-based flow cytometric analysis (reference value: 89 %)", "assay_type": "functional", "conditions": "MCF7, 96 h, read-out: Activity"}, "[6]": {"system": "MCF7", "test": "Induction of apoptosis in human MCF7 cells assessed as early apoptotic cells at 1 nM after 96 hrs by annexinV/propidium iodide staining-based flow cytometric analysis (reference value: 3.05 %)", "assay_type": "functional"}, "[7]": {"system": "MCF7", "test": "Induction of apoptosis in human MCF7 cells assessed as late apoptotic cells at 1 nM after 96 hrs by annexinV/propidium iodide staining-based flow cytometric analysis (reference value: 5.02 %)", "assay_type": "functional"}, "[8]": {"system": "MCF7", "test": "Induction of apoptosis in human MCF7 cells assessed as necrotic cells at 1 nM after 96 hrs by annexinV/propidium iodide staining-based flow cytometric analysis (reference value: 2.89 %)", "assay_type": "functional"}, "[9]": {"system": "MCF7", "test": "Induction of apoptosis in human MCF7 cells assessed as viable cells at 10 nM after 96 hrs by annexinV/propidium iodide staining-based flow cytometric analysis (reference value: 89 %)", "assay_type": "functional", "conditions": "MCF7, 96 h, read-out: Activity"}, "[10]": {"system": "MCF7", "test": "Induction of apoptosis in human MCF7 cells assessed as early apoptotic cells at 10 nM after 96 hrs by annexinV/propidium iodide staining-based flow cytometric analysis (reference value: 3.05 %)", "assay_type": "functional"}, "[11]": {"system": "MCF7", "test": "Induction of apoptosis in human MCF7 cells assessed as late apoptotic cells at 10 nM after 96 hrs by annexinV/propidium iodide staining-based flow cytometric analysis (reference value: 5.02 %)", "assay_type": "functional"}, "[12]": {"system": "MCF7", "test": "Induction of apoptosis in human MCF7 cells assessed as necrotic cells at 10 nM after 96 hrs by annexinV/propidium iodide staining-based flow cytometric analysis (reference value: 2.89 %)", "assay_type": "functional"}, "[13]": {"system": "MCF7", "test": "Induction of apoptosis in human MCF7 cells assessed as caspase 7 cleavage at 1 nM after 96 hrs by Western blot analysis", "assay_type": "functional, cell-based", "how_it_was_run": "(§1)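 MCF-7 cells (2.0 × 10^5) exposed to 1 nM for 24, 48, 72 and 96 h; 10 nM paclitaxel as control. Lysed in RIPA (pH 8) with protease and phosphatase inhibitors; 40 μg protein per lane run on 10% SDS-PAGE and transferred to PVDF. Blocked in 5% milk/TBST 1 h; primary antibody overnight at 4 °C. Anti-ABCG2 1:100, anti-PARP and anti-caspase-7 each 1:1000. ECL detection.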"}, "[14]": {"system": "MCF7", "test": "Induction of apoptosis in human MCF7 cells assessed as PARP cleavage at 1 nM after 96 hrs by Western blot analysis", "assay_type": "functional, cell-based", "how_it_was_run": "as §1"}, "[15]": {"system": "MCF7", "test": "Down regulation of ABCG2 expression in human MCF7 cells at 1 nM after 96 hrs by Western blot analysis", "assay_type": "functional, cell-based", "how_it_was_run": "as §1"}, "[16]": {"system": "MCF7", "test": "Cytotoxicity against ABCG2-positive human MCF7 cells at 1 nM after 96 hrs by Western blot analysis", "assay_type": "functional, cell-based", "conditions": "in the assay text read “FACS analysis” for “Western blot analysis”", "how_it_was_run": "(§2)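 ABCG2+ subpopulation counted by flow cytometry. MCF-7 cells (2.0 × 10^4) treated 96 h, trypsinized, washed in PBS and resuspended in HBSS with 2% FBS and 10 mM HEPES (10^6/100 μL). Labelled with anti-ABCG2 (5D3) for 30 min, then PE anti-mouse IgG for 15 min. PI (2 μg/mL) added to exclude dead cells. Total ABCG2+ cell number reported as mean ± SD of at least three independent experiments.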"}, "[17]": {"system": "MCF7", "test": "Cytotoxicity against ABCG2-positive human MCF7 cells at 10 nM after 96 hrs by Western blot analysis", "assay_type": "functional, cell-based", "conditions": "in the assay text read “FACS analysis” for “Western blot analysis”", "how_it_was_run": "as §2"}, "[18]": {"system": "MCF7", "test": "Cytotoxicity against ABCG2-positive human MCF7 cells after 96 hrs by Western blot analysis", "assay_type": "functional, cell-based", "conditions": "in the assay text read “FACS analysis” for “Western blot analysis”", "how_it_was_run": "as §2"}, "[19]": {"system": "MCF7", "test": "Cytotoxicity against human MCF7 cells assessed as suppression of SP-positive cells at 1 nM after 90 mins by Hoechst staining-based FACS analysis (reference value: 2.71%)", "assay_type": "functional", "how_it_was_run": "(§3)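 Side-population assay. MCF-7 cells (1 × 10^6) trypsinized, washed three times in PBS and resuspended in HBSS with 2% FBS and 10 mM HEPES. Incubated with Hoechst 33342 (5 μg/mL) at 37 °C for 90 min with or without compound (1 or 10 nM). FTC (10 μM) used as control. SP fraction gated by flow cytometry. At least three independent experiments.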"}, "[20]": {"system": "MCF7", "test": "Cytotoxicity against human MCF7 cells assessed as suppression of SP-positive cells at 10 nM after 90 mins by Hoechst staining-based FACS analysis (reference value: 2.71%)", "assay_type": "functional", "how_it_was_run": "as §3"}, "[21]": {"system": "MCF7", "test": "Inhibition of PI3K-mediated Akt phosphorylation at Ser473 in human MCF7 cells at 1 nM after 6 hrs by Western blot analysis", "assay_type": "cell-based", "how_it_was_run": "(§4)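 MCF-7 cells (2.0 × 10^5) exposed to 1 nM for 1, 3 and 6 h; 10 μM LY294002 as positive control. RIPA lysates, 40 μg per lane, 10% SDS-PAGE and PVDF transfer. Probed overnight at 4 °C with anti-Akt and anti-phospho-Akt Ser473 (1:1000 each), with β-actin (1:10000) as loading control. ECL detection.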"}, "[22]": {"system": "MCF7", "test": "Down regulation of Akt expression in human MCF7 cells at 1 nM after 6 hrs by Western blot analysis", "assay_type": "functional, cell-based", "how_it_was_run": "as §4"}, "[23]": {"system": "MCF7", "test": "Cytotoxicity against human MCF7 cells after 48 hrs by MTT assay", "conditions": "MCF7, 48 h"}, "[24]": {"system": "MCF7", "test": "Down regulation of ABCG2 expression in human MCF7 cells at 1 nM after 96 hrs by Western blot analysis"}, "[25]": {"system": "MCF7", "test": "Cytotoxicity against human MCF7 cells assessed as suppression of SP-positive cells at 10 uM after 90 mins by Hoechst staining-based FACS analysis (reference value: 2.71%)", "assay_type": "functional"}}, "note": "Active and inactive are the calls of the source. The calls are words filed in the database; no cut-off is given here.", "data": [{"smiles": "COC(=O)[C@@]1(Cc2ccc(O)c(CC=C(C)C)c2)OC(=O)C(O)=C1c1ccc(O)cc1", "values": [{"measurement": "Activity", "setting": "[1]", "result": "inactive"}]}, {"smiles": "C/C=C/C1=CC(=O)[C@@H](O)[C@@H]1O", "note": "[TERREIN]", "values": [{"measurement": "inhibition of growth at 0.001 µM", "setting": "[2]", "result": 70, "unit": "%"}, {"measurement": "IC50", "setting": "[3]", "result": 9.8, "unit": "µM"}, {"measurement": "IC50", "setting": "[4]", "result": 66.8, "unit": "nM"}, {"measurement": "viability at 0.001 µM", "setting": "[5]", "result": 59.7, "unit": "%"}, {"measurement": "Activity", "setting": "[6]", "result": 29.6, "unit": "%"}, {"measurement": "Activity", "setting": "[7]", "result": 8.89, "unit": "%"}, {"measurement": "Activity", "setting": "[8]", "result": 1.89, "unit": "%"}, {"measurement": "viability at 0.01 µM", "setting": "[9]", "result": 65.6, "unit": "%"}, {"measurement": "Activity", "setting": "[10]", "result": 24, "unit": "%"}, {"measurement": "Activity", "setting": "[11]", "result": 7.92, "unit": "%"}, {"measurement": "Activity", "setting": "[12]", "result": 2.48, "unit": "%"}, {"measurement": "Activity", "setting": "[13]", "result": "Active"}, {"measurement": "Activity", "setting": "[14]", "result": "Active"}, {"measurement": "Activity", "setting": "[15]", "result": "Active"}, {"measurement": "Activity", "setting": "[16]", "result": "Active"}, {"measurement": "Activity", "setting": "[17]", "result": "Active"}, {"measurement": "Activity", "setting": "[18]", "result": "Dose-dependent effect"}, {"measurement": "Activity", "setting": "[19]", "result": 0.77, "unit": "%"}, {"measurement": "Activity", "setting": "[20]", "result": 0.89, "unit": "%"}, {"measurement": "inhibition", "setting": "[21]", "result": "Active"}, {"measurement": "Activity", "setting": "[22]", "result": "Active"}, {"measurement": "IC50", "setting": "[23]", "result": 1.1, "unit": "nM"}, {"measurement": "Activity", "setting": "[24]", "result": "Active"}]}, {"smiles": "COC(=O)[C@]1(Cc2ccc3c(c2)C[C@H](O)C(C)(C)O3)OC(=O)C(O)=C1c1ccc(O)cc1", "values": [{"measurement": "Activity", "setting": "[1]", "result": "inactive"}]}, {"smiles": "COC(=O)c1cc(O)cc(OC)c1Oc1c(Cl)c(C)c(Cl)c(O)c1C(=O)OC", "values": [{"measurement": "Activity", "setting": "[1]", "result": "inactive"}]}, {"smiles": "COc1ccc2c3c([nH]c2c1)[C@H](C=C(C)C)N1C(=O)[C@@H]2CCCN2C(=O)[C@@H]1C3", "note": "[FUMITREMORGIN]", "values": [{"measurement": "Activity", "setting": "[25]", "result": 0.81, "unit": "%"}]}, {"smiles": "COc1cc(O)cc(C(=O)O)c1C(=O)c1c(O)c(Cl)c(C)c(Cl)c1O", "values": [{"measurement": "Activity", "setting": "[1]", "result": "inactive"}]}, {"smiles": "COC(=O)c1cc(O)cc(OC)c1Oc1c(Cl)c(C)c(Cl)c(O)c1C(=O)O", "values": [{"measurement": "Activity", "setting": "[1]", "result": "inactive"}]}, {"smiles": "COC(=O)[C@]1(Cc2ccc3c(c2)C[C@H](C(C)(C)O)O3)OC(=O)C(O)=C1c1ccc(O)cc1", "values": [{"measurement": "Activity", "setting": "[1]", "result": "inactive"}]}, {"smiles": "COC(=O)c1cc(O)cc(OC)c1Oc1cc(C)cc(O)c1C(=O)O", "values": [{"measurement": "Activity", "setting": "[1]", "result": "inactive"}]}, {"smiles": "COc1cc(COC(C)=O)cc2c1C(=O)c1c(O)cc(O)cc1C2=O", "values": [{"measurement": "Activity", "setting": "[1]", "result": "inactive"}]}, {"smiles": "CC(=O)O[C@H]1C(=O)[C@@]2(C)[C@H]([C@H](OC(=O)c3ccccc3)[C@]3(O)C[C@H](OC(=O)[C@H](O)[C@@H](NC(=O)c4ccccc4)c4ccccc4)C(C)=C1C3(C)C)[C@]1(OC(C)=O)CO[C@@H]1C[C@@H]2O", "note": "[PACLITAXEL]", "values": [{"measurement": "viability at 0.01 µM", "setting": "[9]", "result": 72.1, "unit": "%"}, {"measurement": "Activity", "setting": "[10]", "result": 15.6, "unit": "%"}, {"measurement": "Activity", "setting": "[11]", "result": 9.34, "unit": "%"}, {"measurement": "Activity", "setting": "[12]", "result": 2.91, "unit": "%"}, {"measurement": "Activity", "setting": "[18]", "result": "Dose-dependent effect"}, {"measurement": "Activity", "setting": "[19]", "result": 1.71, "unit": "%"}, {"measurement": "Activity", "setting": "[20]", "result": 1.65, "unit": "%"}]}, {"smiles": "COC(=O)c1cc(O)cc(OC)c1C(=O)c1c(O)c(Cl)c(C)c(Cl)c1O", "values": [{"measurement": "Activity", "setting": "[1]", "result": "inactive"}]}, {"smiles": "CC1(C)OC1Cc1cc(CC2=C(c3ccc(O)cc3)C(=O)OC2=O)ccc1O", "note": "(configuration not stated)", "values": [{"measurement": "Activity", "setting": "[1]", "result": "inactive"}]}, {"smiles": "COc1cc(O)cc2c1C(=O)c1c(O)cc(C)cc1C2=O", "values": [{"measurement": "Activity", "setting": "[1]", "result": "inactive"}]}]}
